This note sets out measurements from ChEMBL document CHEMBL1135528, “Monocyclic human tachykinin NK-2 receptor antagonists as evolution of a potent bicyclic antagonist: QSAR and site-directed mutagenesis studies” (J Med Chem, 2002).

Substitutions are numbered along the chain they refer to. Calls of active or inactive are those of the source. The rule behind the calls is not given here. *1 amine or outer side, *2 acyl side, *3 side chain or, on linkers, in order; H or OH if unused. Where a SMILES comes first, the peptide text is derived from it. Bridges are numbered along the chain shown (N, C = ends). [ ]: non-standard residue; d: D form. Suc = O=C(CCC(=O)[*:2])[*:1]; Dap = NC[C@H](N)C(=O)O

What is called Ki is the equilibrium dissociation constant of an inhibitor or competing ligand from its target.

One test has as its target T1, Substance-K receptor (Homo sapiens, UniProt P21452).
T1 sequence (P21452 whole entry): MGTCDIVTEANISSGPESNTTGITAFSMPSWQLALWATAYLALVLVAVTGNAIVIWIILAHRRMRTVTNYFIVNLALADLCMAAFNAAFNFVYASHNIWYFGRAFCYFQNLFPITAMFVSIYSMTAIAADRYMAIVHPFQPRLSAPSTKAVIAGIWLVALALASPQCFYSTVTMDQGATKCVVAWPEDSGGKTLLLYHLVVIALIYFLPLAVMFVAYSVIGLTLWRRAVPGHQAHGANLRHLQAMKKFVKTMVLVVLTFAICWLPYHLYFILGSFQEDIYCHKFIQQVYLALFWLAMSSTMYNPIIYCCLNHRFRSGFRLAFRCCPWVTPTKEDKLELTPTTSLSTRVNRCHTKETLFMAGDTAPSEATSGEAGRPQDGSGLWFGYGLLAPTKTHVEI
The experiment in a line: Inhibitory affinity constant (pKi) against tachykinin receptor 2 (NK-2R) using heterologous competition experiments. In short, it runs like this:
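Buffer was 50 mM Tris-HCl pH 7.4. Competitors ranged 0.3 pM–10 μM. Filter-bound radioactivity was counted, and pKi was obtained by fitting competition curves. Mean ± sem of duplicate experiments.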

Test [1] concerns Substance-K receptor (Homo sapiens), P21452 [Y289F].
Chain of Substance-K receptor (Homo sapiens), P21452 [Y289F] (P21452 whole entry Y289F): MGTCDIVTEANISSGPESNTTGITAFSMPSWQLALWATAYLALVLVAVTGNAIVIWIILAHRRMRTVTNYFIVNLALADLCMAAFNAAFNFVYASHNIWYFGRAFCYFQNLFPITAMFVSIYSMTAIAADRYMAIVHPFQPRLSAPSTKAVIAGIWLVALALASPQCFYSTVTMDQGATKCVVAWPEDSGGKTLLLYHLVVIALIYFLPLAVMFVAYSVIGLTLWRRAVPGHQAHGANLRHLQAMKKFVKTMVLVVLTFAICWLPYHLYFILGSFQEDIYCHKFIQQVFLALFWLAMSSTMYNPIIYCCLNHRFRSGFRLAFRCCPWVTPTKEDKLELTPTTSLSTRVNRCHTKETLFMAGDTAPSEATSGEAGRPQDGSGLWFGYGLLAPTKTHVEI
Test [2] has as its system T2, Substance-K receptor (Homo sapiens), P21452 [W263A].
T2 sequence (whole entry): T1 sequence (P21452 whole entry) with W263A

Test [3] concerns Substance-K receptor (Homo sapiens), P21452 [Y289T].
Chain of Substance-K receptor (Homo sapiens), P21452 [Y289T] (P21452 whole entry Y289T): as the sequence (P21452 whole entry Y289F) above, with F289T counted along it
Test [4] relates to Substance-K receptor (Homo sapiens), P21452 [Q166A].
Chain of Substance-K receptor (Homo sapiens), P21452 [Q166A] (P21452 whole entry Q166A): as the sequence (P21452 whole entry Y289F) above, with Q166A, F289Y counted along it
Test [5] relates to Substance-K receptor (Homo sapiens), P21452 [N110A].
Chain of Substance-K receptor (Homo sapiens), P21452 [N110A] (P21452 whole entry N110A): as the sequence (P21452 whole entry Y289F) above, with N110A, F289Y counted along it
Test [6] has as its system T3, Substance-K receptor (Homo sapiens), P21452 [S170A].
T3 sequence (whole entry): T1 sequence (P21452 whole entry) with S170A

The test system of test [7] is Substance-K receptor (Homo sapiens), P21452 [F112A].
Chain of Substance-K receptor (Homo sapiens), P21452 [F112A] (P21452 whole entry F112A): as the sequence (P21452 whole entry Y289F) above, with F112A, F289Y counted along it
For test [8], the system named is Substance-K receptor (Homo sapiens), P21452 [I202F].
Chain of Substance-K receptor (Homo sapiens), P21452 [I202F] (P21452 whole entry I202F): as the sequence (P21452 whole entry Y289F) above, with I202F, F289Y counted along it
For test [9], the system named is Substance-K receptor (Homo sapiens), P21452 [Y206F].
Chain of Substance-K receptor (Homo sapiens), P21452 [Y206F] (P21452 whole entry Y206F): as the sequence (P21452 whole entry Y289F) above, with Y206F, F289Y counted along it
For test [10], the system named is T4, Substance-K receptor (Homo sapiens), P21452 [C167A].
T4 sequence (whole entry): T1 sequence (P21452 whole entry) with C167A

Test [11] deals with Substance-K receptor (Homo sapiens), P21452 [Y269F].
Chain of Substance-K receptor (Homo sapiens), P21452 [Y269F] (P21452 whole entry Y269F): as the sequence (P21452 whole entry Y289F) above, with Y269F, F289Y counted along it
Test [12] concerns Substance-K receptor (Homo sapiens), P21452 [Y169A].
Chain of Substance-K receptor (Homo sapiens), P21452 [Y169A] (P21452 whole entry Y169A): as the sequence (P21452 whole entry Y289F) above, with Y169A, F289Y counted along it
Test [13] has as its system Substance-K receptor (Homo sapiens), P21452 [Y107A].
Test [14] has as its system Substance-K receptor (Homo sapiens), P21452 [T171A].
Test [15] concerns Substance-K receptor (Homo sapiens), P21452 [F293A].
Chain of Substance-K receptor (Homo sapiens), P21452 [F293A] (P21452 whole entry F293A): as the sequence (P21452 whole entry Y289F) above, with F289Y, F293A counted along it
Test [16] concerns T5, Substance-K receptor (Homo sapiens), P21452 [Y266F].
T5 sequence (whole entry): T1 sequence (P21452 whole entry) with Y266F

Test [17] has as its system Substance-K receptor (Homo sapiens), P21452 [H198A].
Test [18] has as its system Substance-K receptor (Homo sapiens), P21452 [Y269A].

Chain of Substance-K receptor (Homo sapiens), P21452 [Y269A] (P21452 whole entry Y269A): as the sequence (P21452 whole entry Y289F) above, with Y269A, F289Y counted along it
Chain of Substance-K receptor (Homo sapiens), P21452 [T171A] (P21452 whole entry T171A): as the sequence (P21452 whole entry Y289F) above, with T171A, F289Y counted along it
Chain of Substance-K receptor (Homo sapiens), P21452 [H198A] (P21452 whole entry H198A): as the sequence (P21452 whole entry Y289F) above, with H198A, F289Y counted along it
Chain of Substance-K receptor (Homo sapiens), P21452 [Y107A] (P21452 whole entry Y107A): as the sequence (P21452 whole entry Y289F) above, with Y107A, F289Y counted along it

Compound `O=C1C[C@@H](N2CCOCC2)C(=O)NC[C@@H](Cc2ccccc2)NC(=O)[C@H](Cc2ccccc2)NC(=O)[C@H](Cc2c[nH]c3ccccc23)N1` showed a Ki at Substance-K receptor of 0.158 nM.

The compound `N[C@H]1CC(=O)NC[C@@H](Cc2ccccc2)NC(=O)[C@H](Cc2ccccc2)NC(=O)[C@H](Cc2c[nH]c3ccccc23)NC1=O` showed a Ki at Substance-K receptor of 3.16 nM. At Substance-K receptor, `O=C1C[C@H](NC(=O)[C@]2(O)C[C@@H](O)[C@@H](O)[C@H](O)C2)C(=O)NC[C@@H](Cc2ccccc2)NC(=O)[C@H](Cc2ccccc2)NC(=O)[C@H](Cc2c[nH]c3ccccc23)N1` gave a Ki of 6.31 nM. `C=CCOC(=O)[C@@H]1CC(=O)N[C@@H](Cc2c[nH]c3ccccc23)C(=O)N[C@@H](Cc2ccccc2)C(=O)N[C@H](Cc2ccc(Cl)c(Cl)c2)C(=O)N1` showed an inhibition constant Ki at Substance-K receptor of 316 nM. Still for that read-out and setting: the value for `O=C1C[C@@H](C(=O)O)NC(=O)[C@@H](Cc2ccc(Cl)c(Cl)c2)NC(=O)[C@H](Cc2ccccc2)NC(=O)[C@H](Cc2c[nH]c3ccccc23)N1` was 398 nM.

Compound `O=C1CCCNC(=O)[C@@H](Cc2ccccc2)NC(=O)[C@H](Cc2ccccc2)NC(=O)[C@H](Cc2c[nH]c3ccccc23)N1` had an inhibition constant Ki at Substance-K receptor of 316 nM. Still for that read-out and setting: the value for `O=C1C[C@H](N2CCOCC2)C(=O)NC[C@@H](Cc2ccccc2)NC(=O)[C@H](Cc2ccccc2)NC(=O)[C@H](Cc2c[nH]c3ccccc23)N1` was 0.794 nM. On the same count and under the same terms, the value for `N=C(N)NCC(=O)N[C@H]1CC(=O)N[C@@H](Cc2c[nH]c3ccccc23)C(=O)N[C@@H](Cc2ccccc2)C(=O)N[C@H](Cc2ccccc2)CNC1=O` was 3.98 nM; that for `NC(=O)[C@@H]1CNC(=O)CCC(=O)N[C@@H](Cc2c[nH]c3ccccc23)C(=O)N[C@@H](Cc2ccccc2)C(=O)N1` (Trp-Phe-[Dap]-NH2; linker N-3 via Suc) was 3980 nM.

For the compound `O=C(N[C@H]1CCCCN(Cc2ccccc2)C(=O)[C@H](Cc2ccccc2)NC(=O)[C@H](Cc2c[nH]c3ccccc23)NC1=O)OCc1ccccc1`, on Substance-K receptor, the inhibitory constant (Ki) was 5.01 nM. In turn, `O=C(O)CCC(=O)N[C@H]1CC(=O)N[C@@H](Cc2c[nH]c3ccccc23)C(=O)N[C@@H](Cc2ccccc2)C(=O)N[C@H](Cc2ccccc2)CNC1=O` gave a Ki at Substance-K receptor of 12.6 nM.

`N[C@H]1CC(=O)N[C@@H](Cc2c[nH]c3ccccc23)C(=O)N[C@@H](Cc2ccccc2)C(=O)N[C@H](Cc2ccccc2)CNC1=O` had a Ki on Substance-K receptor of 3.16 nM. The same measure, in the same setting: the value for `O=C1C[C@@H](NC(=O)CN2CCC(N3CCCCC3)CC2)C(=O)NC[C@H](Cc2ccccc2)NC(=O)[C@H](Cc2ccccc2)NC(=O)[C@H](Cc2c[nH]c3ccccc23)N1` was 0.398 nM. `O=C1C[C@@H](NC(=O)CN2CCOCC2)C(=O)NC[C@@H](Cc2ccccc2)NC(=O)[C@H](Cc2ccccc2)NC(=O)[C@H](Cc2c[nH]c3ccccc23)N1` gave an inhibition constant Ki on Substance-K receptor of 0.316 nM. In the case of `NCCCC(=O)N[C@H]1CC(=O)N[C@@H](Cc2c[nH]c3ccccc23)C(=O)N[C@@H](Cc2ccccc2)C(=O)N[C@H](Cc2ccccc2)CNC1=O`, the inhibitory constant (Ki) at Substance-K receptor is 7.94 nM. Still for that read-out and setting: the value for `O=C1CCC(=O)N[C@@H](Cc2c[nH]c3ccccc23)C(=O)N[C@@H](Cc2ccccc2)C(=O)N[C@H](Cc2c[nH]c3ccccc23)CN1` was 3.16 nM; that for `O=C1C[C@H](NCc2nn[nH]n2)C(=O)NC[C@@H](Cc2ccccc2)NC(=O)[C@H](Cc2ccccc2)NC(=O)[C@H](Cc2c[nH]c3ccccc23)N1` was 1.58 nM. On to `CSCC[C@H](NC(=O)[C@H](CC(C)C)NC(=O)CNC(=O)[C@@H](NC(=O)[C@H](Cc1ccccc1)NC(=O)[C@H](CO)NC(=O)[C@H](CC(=O)O)NC(=O)[C@@H](NC(=O)[C@H](CCCCN)NC(=O)[C@@H](N)Cc1c[nH]cn1)[C@@H](C)O)C(C)C)C(N)=O`, for which the KD/Ki came out at 2 nM in test [1]; 6.6 nM in test [4]; 1.9 nM in test [6]; 10.7 nM in [7]; 2.1 nM in test [8]; 5.9 nM in test [9]. For the same compound, the KD/Ki in test [11] turned out to be 5.3 nM; in test [13], 0.5 nM; in test [14] it was 5.9 nM; in test [15] it was 40 nM; in test [16], 2.8 nM. Moreover, the UB result in test [2], in test [3], in test [5], in [10], in test [12] and in [17] was “inactive” in each case. Besides, the UB result in test [18] was “inactive”.
